Published values collected from several papers.
Compare with care: the assays were run in different laboratories.
Target: Serine/threonine-protein kinase SIK2 (SIK2, Homo sapiens, UniProt Q9H0K1)

| SMILES | effect on | mode | technique | concentration | quantity | result |
| --- | --- | --- | --- | --- | --- | --- |
| CC(=O)C1=C(C)N(c2cccc(C(F)(F)F)c2)C(=O)N[C@@H]1c1ccc(C#N)nc1 | cell-free assay |  | competition with immobilised ligand | 1 µM | remaining binding | 87.8% |
| COc1cc(-c2cc(-c3ccc(N4CCNCC4)cc3)cnc2N)cc(OC)c1OC | enzyme activity | inhibitor |  | 0.1 µM | inhibition | 66% |
| CC(C)(C)c1nc2c(s1)c1nc(N)ncc1c1ccc(NS(=O)(=O)c3c(F)cccc3F)c(F)c12 | enzyme activity | inhibitor | radiometric | 1 µM | remaining activity | 101% |
| COc1cc(/C=C/C(=O)CC(=O)/C=C/c2ccc(O)c(OC)c2)ccc1O | enzyme activity | inhibitor |  | 1 µM | activity vs control | 83% |
| O=C(Nc1cnn(-c2csc(C(=O)NC3COC3)c2)c1)Nc1c(F)cccc1Cl | enzyme activity | inhibitor |  | 5 µM | remaining activity | 95.8% |
| COc1cc(Nc2c(C#N)cnc3cc(OCCCN4CCN(C)CC4)c(OC)cc23)c(Cl)cc1Cl | cell-free assay |  |  | 0.5 µM | remaining signal | 1.93% |
| COc1cc2ncnc(Nc3ccc(Oc4ccccc4)cc3C)c2cc1OC | enzyme activity | inhibitor |  | 1 µM | inhibition | 3% |
| COc1cc(Cl)c(C(=O)N[C@@H](CN[C@H]2CC[C@@H](N)CC2)Cc2ccc(C#N)cc2)cc1-c1ccc(CN[C@H](C)c2ccc(C)cc2)o1 | enzyme activity | inhibitor |  | 1 µM | remaining activity | 96% |
| CNC(=O)Nc1ccc2c(c1)[C@@]1(CC2)OC(=O)N(CC(=O)N(Cc2ccc(F)cc2)[C@@H](C)C(F)(F)F)C1=O | cell-free assay |  | competition with immobilised ligand | 1 µM | remaining binding | 88% |
| FC(F)(F)Oc1cccc(-c2cnc3ccc(-c4ccncc4)nn23)c1 | enzyme activity | inhibitor | radiometric | 1 µM | activity vs control | 68% |
| CNCc1ccccc1-c1csc([C@@H](C)Nc2nc(C)nc3cc(OC)c(OC)cc23)c1 | cell-free assay |  | competition with immobilised ligand | 1 µM | remaining binding | 100% |
| N#CCCc1ccc2c(c1)-c1[nH]c3ccc([N+](=O)[O-])cc3c1CC(=O)N2 | cell-free assay |  |  | 0.5 µM | remaining signal | 44.2% |
| Cc1cc(NC(=O)c2cccc(S(F)(F)(F)(F)F)c2)cc(-n2ccn3nc(-c4cccnc4)cc23)c1 | cell-free assay |  | competition with immobilised ligand | 1 µM | remaining binding | 100% |
| COc1cc(Nc2cnc(C#N)c(O[C@H](C)CN(C)C)n2)ncc1-c1cnn(C)c1 | enzyme activity | inhibitor | radiometric | 1 µM | remaining activity | 80% |
| Cc1nc(C2CCN(C(=O)c3ccc(OC(F)(F)F)cc3N)CC2)c2ncc(N3CCN(C)CC3)cc2n1 | cell-free assay |  | competition with immobilised ligand | 1 µM | remaining binding | 100% |
| CCN(CC)CCNC(=O)c1c(C)[nH]c(/C=C2\C(=O)Nc3ccc(F)cc32)c1C | cell-free assay |  |  | 0.5 µM | remaining signal | 27.8% |
| CN(C)C(=O)Cn1cc(-c2nc(C3(c4ccc(-c5cnc(N)nc5)cc4)CC3)no2)cn1 | cell-free assay |  | competition with immobilised ligand | 1 µM | remaining binding | 100% |
| CCOc1cc(-c2nncn2C)ccc1Nc1ncc2cc(C)nc(NCC(C)(C)C)c2n1 | enzyme activity | inhibitor | FRET | 1 µM | inhibition | < 15% |
